In ChEMBL document CHEMBL2029337, “Synthesis and antimicrobial activities of structurally novel S,S'-bis(heterosubstituted) disulfides” (Bioorg Med Chem Lett, 2012):
In brackets after ≈: the same amount, converted by molar mass. Activity calls are given as the source filed them. The calls are words filed in the database; no cut-off is given here.

Columns and labels:
Staphylococcus aureus [1] = experiment: Antibacterial activity against methicillin-resistant Staphylococcus aureus ATCC 43300 […] by agar dilution method; format: functional
[2] = Antibacterial activity against Francisella tularensis subspecies holarctica LVS after 48 hrs by broth dilution method; format: functional, Francisella tularensis subsp. holarctica LVS
Escherichia coli = experiment: Antibacterial activity against Escherichia coli K-12 […] by agar dilution method; format: functional, organism-based
Bartonella sp. = experiment: Antibacterial activity against Bartonella ssp. […] by agar dilution method; format: functional
Staphylococcus aureus [3] = experiment: Antibacterial activity against methicillin-susceptible Staphylococcus aureus ATCC 25923 […] by agar dilution method; format: functional
Staphylococcus aureus [4] = experiment: Antibacterial activity against methicillin-resistant Staphylococcus aureus ATCC 43300 assessed as growth inhibition at 10 ug after 24 hrs by agar-diffusion assay in presence of cystine; format: functional, organism-based
Staphylococcus aureus [5] = experiment: Antibacterial activity against methicillin-resistant Staphylococcus aureus ATCC 43300 assessed as growth inhibition at 10 ug after 24 hrs by agar-diffusion assay in presence of lysine; format: functional, organism-based
In short: (§1)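 Kirby-Bauer well diffusion on an MRSA lawn (0.5 McFarland suspension swabbed onto tryptic soy agar). Four test agents sat in wells equidistant from a centre well holding 1 mg of additive in DMSO; a DMSO-only centre well served as vehicle control. After overnight incubation at 37 °C, the inhibition zones were examined for size or shape change.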

Staphylococcus aureus [6] = experiment: Antibacterial activity against methicillin-resistant Staphylococcus aureus ATCC 43300 assessed as growth inhibition at 10 ug after 24 hrs by agar-diffusion assay in presence of iPrSSiPr; format: functional, organism-based; in short: as §1
Staphylococcus aureus [7] = experiment: Antibacterial activity against methicillin-resistant Staphylococcus aureus ATCC 43300 assessed as growth inhibition at 10 ug after 24 hrs by agar-diffusion assay in presence of glycine; format: functional, organism-based; in short: as §1
Staphylococcus aureus [8] = experiment: Antibacterial activity against methicillin-resistant Staphylococcus aureus ATCC 43300 assessed as growth inhibition at 10 ug after 24 hrs by agar-diffusion assay in presence of valine; format: functional, organism-based; in short: as §1
Staphylococcus aureus [9] = experiment: Antibacterial activity against methicillin-resistant Staphylococcus aureus ATCC 43300 assessed as growth inhibition at 10 ug after 24 hrs by agar-diffusion assay in presence of CoA; format: functional, organism-based; in short: as §1
Staphylococcus aureus [10] = experiment: Antibacterial activity against methicillin-resistant Staphylococcus aureus ATCC 43300 assessed as growth inhibition at 10 ug after 24 hrs by agar-diffusion assay in presence of PPh3; format: functional, organism-based; in short: as §1
Staphylococcus aureus [11] = experiment: Antibacterial activity against methicillin-resistant Staphylococcus aureus ATCC 43300 assessed as growth inhibition at 10 ug after 24 hrs by agar-diffusion assay in presence of GSH; format: functional, organism-based; in short: as §1
Staphylococcus aureus [12] = experiment: Antibacterial activity against methicillin-resistant Staphylococcus aureus ATCC 43300 assessed as growth inhibition at 20 ug after 24 hrs by agar-diffusion assay in presence of valine; format: functional, organism-based; in short: as §1
Staphylococcus aureus [13] = experiment: Antibacterial activity against methicillin-resistant Staphylococcus aureus ATCC 43300 assessed as growth inhibition at 20 ug after 24 hrs by agar-diffusion assay in presence of PPh3; format: functional, organism-based; in short: as §1
Staphylococcus aureus [14] = experiment: Antibacterial activity against methicillin-resistant Staphylococcus aureus ATCC 43300 assessed as growth inhibition at 20 ug after 24 hrs by agar-diffusion assay in presence of CoA; format: functional, organism-based; in short: as §1
Staphylococcus aureus [15] = experiment: Antibacterial activity against methicillin-resistant Staphylococcus aureus ATCC 43300 assessed as growth inhibition at 20 ug after 24 hrs by agar-diffusion assay in presence of GSH; format: functional, organism-based; in short: as §1
Staphylococcus aureus [16] = experiment: Antibacterial activity against methicillin-resistant Staphylococcus aureus ATCC 43300 assessed as growth inhibition at 20 ug after 24 hrs by agar-diffusion assay in presence of glycine; format: functional, organism-based; in short: as §1
Staphylococcus aureus [17] = experiment: Antibacterial activity against methicillin-resistant Staphylococcus aureus ATCC 43300 assessed as growth inhibition at 20 ug after 24 hrs by agar-diffusion assay in presence of cystine; format: functional, organism-based
Staphylococcus aureus [18] = experiment: Antibacterial activity against methicillin-resistant Staphylococcus aureus ATCC 43300 assessed as growth inhibition at 20 ug after 24 hrs by agar-diffusion assay in presence of iPrSSiPr; format: functional, organism-based; in short: as §1
Staphylococcus aureus [19] = experiment: Antibacterial activity against methicillin-resistant Staphylococcus aureus ATCC 43300 assessed as growth inhibition at 20 ug after 24 hrs by agar-diffusion assay in presence of lysine; format: functional, organism-based; in short: as §1

Row | Compound | MIC (Staphylococcus aureus [1]) [µg/mL] | MIC [2] [µg/mL] | Activity (Escherichia coli) | Activity (Bartonella sp.) | MIC (Staphylococcus aureus [3]) [µg/mL] | also measured
1 | CC(C)[C@@H]1CC[C@@H](C)C[C@H]1OSSO[C@@H]1C[C@H](C)CC[C@H]1C(C)C | 16 (≈ 42.7 µM) | 4 (≈ 10.7 µM) | inactive | inactive | 8 (≈ 21.4 µM) | –
2 | CCCSSSSCCC | 32 (≈ 149 µM) | 1 (≈ 4.66 µM) | inactive | inactive | 32 (≈ 149 µM) | –
3 | CCCCNSSNCCCC | 32 (≈ 154 µM) | 4 (≈ 19.2 µM) | inactive | inactive | 8 (≈ 38.4 µM) | –
4 | CCC(C)SSSSC(C)CC (configuration not stated) | 64 (≈ 264 µM) | 16 (≈ 66 µM) | inactive | inactive | 32 (≈ 132 µM) | –
5 | c1ccc(SSSSc2ccccc2)cc1 | 8 (≈ 28.3 µM) | 2 (≈ 7.08 µM) | inactive | inactive | 8 (≈ 28.3 µM) | –
6 | CC[C@@H](C)OSSO[C@H](C)CC | 32 (≈ 152 µM) | 16 (≈ 76.1 µM) | inactive | inactive | 16 (≈ 76.1 µM) | –
7 | CC(C)SSSSC(C)C | 32 (≈ 149 µM) | 8 (≈ 37.3 µM) | inactive | inactive | 32 (≈ 149 µM) | –
8 | CCCOSSOCCC | 32 (≈ 176 µM) | 16 (≈ 87.8 µM) | inactive | inactive | 32 (≈ 176 µM) | –
9 | CCCCOSSOCCCC | 8 (≈ 38 µM) | 4 (≈ 19 µM) | inactive | inactive | 0.25 (≈ 1.19 µM) | –
10 | CN(C)SSN(C)C | 0.5 (≈ 3.28 µM) | 8 (≈ 52.5 µM) | inactive | inactive | 0.25 (≈ 1.64 µM) | –
11 | CCCNSSNCCC | 4 (≈ 22.2 µM) | 16 (≈ 88.7 µM) | inactive | inactive | 8 (≈ 44.4 µM) | –
12 | CC(C)N(SSN(C(C)C)C(C)C)C(C)C | 1 (≈ 3.78 µM) | 32 (≈ 121 µM) | inactive | inactive | 2 (≈ 7.56 µM) | –
13 | CC(C)NSSNC(C)C | 32 (≈ 177 µM) | 2 (≈ 11.1 µM) | inactive | inactive | 32 (≈ 177 µM) | –
14 | CCC(C)NSSNC(C)CC (configuration not stated) | 16 (≈ 76.8 µM) | 8 (≈ 38.4 µM) | inactive | inactive | 16 (≈ 76.8 µM) | –
15 | C[C@H](c1ccccc1)N(Cc1ccccc1)SSN(Cc1ccccc1)[C@H](C)c1ccccc1 | 64 (≈ 132 µM) | 16 (≈ 33 µM) | inactive | inactive | 16 (≈ 33 µM) | –
16 | c1ccc(OSSOc2ccccc2)cc1 | 2 (≈ 7.99 µM) | 1 (≈ 3.99 µM) | inactive | inactive | 2 (≈ 7.99 µM) | –

Row | Compound | MIC (Staphylococcus aureus [1]) [µg/mL] | MIC [2] [µg/mL] | Activity (Escherichia coli) | Activity (Bartonella sp.) | MIC (Staphylococcus aureus [3]) [µg/mL] | also measured
17 | CCN(CC)SSN(CC)CC | 2 (≈ 9.6 µM) | 16 (≈ 76.8 µM) | inactive | inactive | 2 (≈ 9.6 µM) | –
18 | CCCCSSSSCCCC | 32 (≈ 132 µM) | 4 (≈ 16.5 µM) | inactive | inactive | 64 (≈ 264 µM) | –
19 | CC(C)[C@H]1CC[C@H](C)C[C@@H]1OSSO[C@H]1C[C@@H](C)CC[C@@H]1C(C)C | 8 (≈ 21.4 µM) | 4 (≈ 10.7 µM) | inactive | inactive | 8 (≈ 21.4 µM) | –
20 | CCC(C)OSSOC(C)CC (configuration not stated) | 8 (≈ 38 µM) | 16 (≈ 76.1 µM) | inactive | inactive | 16 (≈ 76.1 µM) | –
21 | CC(C)SSc1ccc([N+](=O)[O-])cc1 | – | – | – | – | – | growth inhibition (GI) (Staphylococcus aureus [4]): inactive; growth inhibition (GI) (Staphylococcus aureus [5]): Active; growth inhibition (GI) (Staphylococcus aureus [6]): Active; growth inhibition (GI) (Staphylococcus aureus [7]): Active; growth inhibition (GI) (Staphylococcus aureus [8]): Active; growth inhibition (GI) (Staphylococcus aureus [9]): inactive; growth inhibition (GI) (Staphylococcus aureus [10]): Active; growth inhibition (GI) (Staphylococcus aureus [11]): inactive
22 | CC1(C)S[C@@H]2[C@H](NC(=O)Cc3ccccc3)C(=O)N2[C@H]1C(=O)O [PENICILLIN G] | 64 (≈ 191 µM) | – | – | – | 0.25 (≈ 0.748 µM) | growth inhibition (GI) (Staphylococcus aureus [4]): Active; growth inhibition (GI) (Staphylococcus aureus [5]): Active; growth inhibition (GI) (Staphylococcus aureus [6]): Active; growth inhibition (GI) (Staphylococcus aureus [7]): Active; growth inhibition (GI) (Staphylococcus aureus [8]): Active; growth inhibition (GI) (Staphylococcus aureus [9]): Active; growth inhibition (GI) (Staphylococcus aureus [10]): Active; growth inhibition (GI) (Staphylococcus aureus [11]): Active
23 | CC(COSSOCC(C)c1ccccc1)c1ccccc1 (racemic) | 16 (≈ 47.8 µM) | 8 (≈ 23.9 µM) | inactive | inactive | 16 (≈ 47.8 µM) | –
24 | C[C@@H](c1ccccc1)N(Cc1ccccc1)SSN(Cc1ccccc1)[C@@H](C)c1ccccc1 | 64 (≈ 132 µM) | 16 (≈ 33 µM) | inactive | inactive | 16 (≈ 33 µM) | –
25 | CC1CCC(C(C)C)C(OSSOC2CC(C)CCC2C(C)C)C1 (racemic) | 16 (≈ 42.7 µM) | 4 (≈ 10.7 µM) | inactive | inactive | 8 (≈ 21.4 µM) | –
26 | c1ccc(NSSNc2ccccc2)cc1 | 4 (≈ 16.1 µM) | 0.5 (≈ 2.01 µM) | inactive | inactive | 4 (≈ 16.1 µM) | –
27 | CC[C@H](C)OSSO[C@@H](C)CC | 32 (≈ 152 µM) | 16 (≈ 76.1 µM) | inactive | inactive | 16 (≈ 76.1 µM) | –
28 | C=CCN(CC=C)SSN(CC=C)CC=C | 0.5 (≈ 1.95 µM) | 16 (≈ 62.4 µM) | inactive | inactive | 1 (≈ 3.9 µM) | –
29 | O=C(O)c1cn(C2CC2)c2cc(N3CCNCC3)c(F)cc2c1=O [CIPROFLOXACIN] | – | 0.125 (≈ 0.377 µM) | – | – | – | –
30 | CC(C)CN(CC(C)C)SSN(CC(C)C)CC(C)C | 16 (≈ 49.9 µM) | 1 (≈ 3.12 µM) | inactive | inactive | 16 (≈ 49.9 µM) | –
31 | C=CC(=O)O[C@H]1C(=O)N(SC)[C@H]1c1ccccc1Cl | – | – | – | – | – | growth inhibition (GI) (Staphylococcus aureus [12]): Active; growth inhibition (GI) (Staphylococcus aureus [13]): Active; growth inhibition (GI) (Staphylococcus aureus [14]): inactive; growth inhibition (GI) (Staphylococcus aureus [15]): inactive; growth inhibition (GI) (Staphylococcus aureus [16]): Active; growth inhibition (GI) (Staphylococcus aureus [17]): inactive; growth inhibition (GI) (Staphylococcus aureus [18]): Active; growth inhibition (GI) (Staphylococcus aureus [19]): Active
